From PubChem
The list is not random: actives were taken first. Their share in the collection is about 4.1%.
SMARCA2 act – SMARCA2 function activation, primary screen; activation, % at 9.1 µM; MG213 cells, MMTV-luciferase reporter, dexamethasone, overnight; actives 1% (n = 370,000); in the data active = activation above about 7.8%;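 note: 0% = vehicle wells and 100% = reference activator wells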
ATG4B inhibitor – ATG4B (human) cysteine protease inhibition. ATG4B cleavage of LC3-PLA2, NBD-HPC fluorescence, 1 h. inhibition, % at 8.33 µM. actives 0.51% (n = 340,000). AID 504462; in the data active = inhibition above about 40%
MPTP inh – permeability transition pore inhibition; actives 1.4% (n = 360,000); inhibition, % at 10 µM; isolated mouse mitochondria, Ca2+ swelling absorbance, 30 min;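 active = inhibition of 50% or more, scaled per plate between neutral and stimulator controls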;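 note: 0% = DMSO wells given calcium and 100% = 1 mM EGTA wells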
MC4R barr agon – activates human MC4R beta-arrestin recruitment | AID 540308 | P32245 | actives 0.98% (n = 360,000) | activation, % at 8.9 µM | U2OS MC4R beta-arrestin complementation, luminescence; percent of melanotan II response, DMSO zero;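 active = activation above a per-plate cutoff, the mean activation of sample wells on that plate plus 3 SD, cut at about 8% in these data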
Target sequence (P32245 whole entry, looked up): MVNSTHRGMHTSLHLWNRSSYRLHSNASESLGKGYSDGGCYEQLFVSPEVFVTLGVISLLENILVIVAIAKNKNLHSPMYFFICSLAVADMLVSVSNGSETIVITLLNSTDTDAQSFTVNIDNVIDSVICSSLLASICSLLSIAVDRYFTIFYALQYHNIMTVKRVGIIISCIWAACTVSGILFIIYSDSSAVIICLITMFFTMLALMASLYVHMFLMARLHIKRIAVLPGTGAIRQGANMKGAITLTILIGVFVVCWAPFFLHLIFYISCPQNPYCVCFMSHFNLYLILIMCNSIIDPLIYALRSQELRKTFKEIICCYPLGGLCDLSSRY
MC4R antag cAMP – antagonists of human melanocortin 4 receptor (MC4R); inhibition, % at 6.5 µM; P32245; MC4R-expressing cells, MTII-stimulated cAMP, LANCE TR-FRET; actives 0.48% (n = 360,000); AID 540295;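 active = inhibition above its plate's cutoff, the mean of tested wells on that plate plus 3 SD, cut at about 29% in these data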;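 note: 0% = Melanotan II alone and 100% = Melanotan II plus saturating MCL0020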
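System: U2OS cells stably expressing human melanocortin 4 receptor (MC4R). Reagent: Melanotan II challenge after compound preincubation. Doses: 6.5 µM. Times: 30-min compound, 1-h challenge, 1-h detection, room temperature. Measured by: TR-FRET with Eu-cAMP and labeled anti-cAMP, 671 nm. Replicates: singlicate.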
ATG4B confirm – confirmation of human ATG4B inhibitors. AID 504757. shares compounds with ATG4B inhibitor. ATG4B protease fluorescent substrate cleavage assay. inhibition, % at 8.33 µM. actives 92% (n = 320); in the data active = inhibition above about 39%
PLA2 ctr – counter-screen for ATG4B inhibitors: human phospholipase A2 | actives 66% (n = 1,600) | inhibition, % at 8.33 µM | purified PLA2, NBD-C6-HPC fluorescence, 45 min | shares compounds with ATG4B inhibitor; in the data active = inhibition above about 50%
Target sequence (P04054 whole entry, looked up): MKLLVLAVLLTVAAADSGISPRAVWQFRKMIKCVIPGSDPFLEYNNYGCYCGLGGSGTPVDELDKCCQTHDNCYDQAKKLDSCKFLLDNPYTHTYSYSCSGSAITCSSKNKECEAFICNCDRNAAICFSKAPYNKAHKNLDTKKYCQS
The depositor's hits bear a star; . = no result given.

SMILES	SMARCA2 act	ATG4B inhibitor	MPTP inh	MC4R barr agon	MC4R antag cAMP	PLA2 ctr	others
O=C(NCCC1=CCCCC1)c1cc(S(=O)(=O)N2CCOCC2)ccc1Cl	-0.3	0.1	-0.4	1.9	-0.7	.
CN(CC(=O)NCC1CCCO1)S(=O)(=O)c1cc(Cl)ccc1Cl (stereo not given)	-3.2	93.0*	-2.0	1.8	1.1	1.6
COc1ccc(C(=O)CSc2nnc(-c3cccs3)o2)cc1OC	-4.0	.	.	.	.	.
N#Cc1ccc(OCc2nnc(SCC(=O)c3ccccc3)n2-c2ccccc2)cc1	0.8	46.1*	-1.4	3.7	-3.5	56.7*
O=C(c1ccc(Cl)c(Cl)c1)N1CCC(Oc2cccnc2)CC1	-1.2	.	.	.	.	.
N=C1/C(=C\c2ccc(OC(=O)c3ccccc3)cc2)C(=O)N=C2SC(N3CCOCC3)=NN12	0.8	57.0*	1.6	-1.1	-4.8	76.5*
Oc1c(Br)cc(Br)cc1C=NCc1ccccc1	-0.3	73.5*	0.8	0.9	13.4	71.5*
C/C(CC(=O)Nc1ccccc1-c1ccccc1)=N\NC(=O)COc1ccc(C)cc1Br	2.7	72.2*	4.3	1.7	-1.7	78.5*
Cc1ccc(O)c(CNCCNCc2cc(C)ccc2O)c1	2.2	-4.1	4.3	3.0	6.6	.
CSc1ccc(/C=C/C(=O)Nc2ccccc2)cc1	-1.1	-1.0	1.9	6.0	3.9	.
CC1CCCN(C(=O)c2ccc(COc3ccccc3Br)cc2)C1 (stereo not given)	-0.9	61.0*	-0.3	3.3	10.9	68.6*
CCC(C)(C)C1CCc2c(sc(NC(=O)c3ccccc3C(=O)O)c2C#N)C1 (stereo not given)	4.8	71.3*	29.4	1.7	1.1	87.5*
CCN(CC)C(=O)[C@H]1C[C@@H]2[C@H](C[C@@H](c3ccccc3)[C@H]1C)N(c1ccc(F)cc1)C(=O)N2C/C=C(\C)CCC=C(C)C	-5.9	.	.	.	.	.
O=C(NCc1ccc(F)cc1)C1CCCN(S(=O)(=O)c2cccc3nonc23)C1 (stereo not given)	-2.9	-0.3	1.3	2.0	4.8	.
CCOC(=O)N1C(=O)C[C@](Sc2ccc(OC)cc2)(C(=O)N2CCN(C(C)=O)CC2)[C@H]1c1ccc(OC)cc1	-3.0	.	.	.	.	.
CN1/C(=C\C(=O)CSc2nnc(NCc3ccccc3)s2)C(C)(C)c2ccccc21	-3.0	42.0*	3.1	0.8	-5.5	37.5
O=C(O/N=C1/CCSc2ccccc21)c1ccccc1	0.4	42.1*	4.2	-1.9	4.0	36.5	ATG4B confirm=71.5*
Cc1ccc(S(=O)(=O)Nc2ccc3c4c(cccc24)CC3)c(C)c1	-3.0	62.6*	-1.3	0.0	-3.9	77.7*
CC(C#N)Sc1ncnc2sc3c(c12)CCC3 (stereo not given)	-1.2	49.2*	-0.6	0.7	-18.8	47.7
CSc1ccccc1OCc1cc(C(=O)N2CCc3sccc3C2)no1	-1.7	72.1*	-1.1	-1.0	17.1	78.5*
NS(=O)(=O)c1cccc(NC(=O)CSc2nc3nc(-c4cccs4)cc(C(F)(F)F)c3c(=O)[nH]2)c1	3.5	-2.7	-0.6	-3.1	19.4	.
C/C(CCc1oc2ccc(Cl)cc2c1-c1ccc(C)o1)=N\O	-4.9	45.9*	4.3	-1.1	7.1	71.3*
O=C(Nc1sc2c(c1C(=O)O)CCCC2)c1ccc(F)cc1	4.5	7.0	2.0	1.0	19.2	.
COC(=O)c1cccc(NC(=O)NC23CC4CC(CC(C4)C2)C3)c1	6.9	-3.2	5.1	0.6	9.2	.
CCOC(=O)CCCNC(=O)OC1CC2CC1[C@H]1CCCCN1[C@H]2Cc1ccccc1 (stereo not given in full)	-1.6	.	.	.	.	.
SMILES	SMARCA2 act	ATG4B inhibitor	MPTP inh	MC4R barr agon	MC4R antag cAMP	PLA2 ctr	others
CCC1=NN2C(=N)/C(=C\c3cccn3-c3c(C)cccc3C)C(=O)N=C2S1	-1.4	84.4*	29.3	2.6	3.1	86.7*
NC(=O)c1ccc(N2CCCCCC2)c([N+](=O)[O-])c1	1.6	67.9*	2.1	0.3	20.3	70.4*
NS(=O)(=O)c1cccc(NC(=O)c2cncc(Br)c2)c1	-0.8	-10.9	1.7	-2.3	-9.5	.
Cc1cccc(N2CCN(C(=O)C3CCN(c4ncnc5c4nc4n5CCCCC4)CC3)CC2C)c1 (stereo not given)	-10.8	46.8*	-1.5	2.6	12.6	40.0	ATG4B confirm=62.8*
COc1ccc(CC(NC(C)=O)C(=O)NC2CCN(c3nc(C)cc(C)c3C#N)CC2)cc1 (stereo not given)	0.7	-0.2	-0.7	-2.2	12.6	.
Cc1noc(C)c1S(=O)(=O)N1CCCc2nc(-c3ccccc3)ccc21	-3.6	.	.	.	.	.
COC(=O)[C@]12C[C@H](CC(=O)NCCCN3CCCC3=O)C(=O)N(CCc3ccc(OC)c(OC)c3)C1=C[C@H](C(C)(C)C)O[C@@H]2C	-4.0	.	.	.	.	.
CC(C)CCn1c(=O)c2ccccc2c2ccccc2c1=O	1.9	64.2*	2.6	0.7	8.2	71.0*
Cc1cccc2cc(CN(Cc3cccs3)Cc3nnnn3Cc3ccccc3)c(=O)[nH]c12	-2.4	48.6*	1.9	-0.1	25.1	61.8*
O=C(NCc1ccccc1)[C@@H]1CCCN1C(=O)[C@H]1CCCN1C(=O)c1ccccc1F	2.8	.	.	.	.	.
Cc1cccc(N2CCN(C(=O)C3CCN(c4ncnc5c4nc4n5CCCCC4)CC3)CC2)c1C	-5.0	62.9*	1.8	-1.4	10.7	77.6*
COc1ccc(C(=O)/C=C(\Nc2ccc(F)cc2)c2ccc(OC)cc2OC)c(OC)c1	-1.3	.	.	.	.	.
CCc1nc(SCC(=O)N2CCN(C(=O)c3ccco3)CC2)c2c3c(sc2n1)CCCC3	-1.7	43.7*	-0.1	-0.4	9.7	64.2*
COc1cccc(NC(=O)N(C)C[C@H]2OCc3ccccc3-c3c(n(C)c4ccccc34)C(=O)N([C@H](C)CO)C[C@H]2C)c1	-4.5	.	.	.	.	.
CCC(C)N(C(=O)COc1ccc(Br)cc1C=O)C1CCS(=O)(=O)C1 (stereo not given)	-3.1	42.2*	0.1	0.2	1.5	47.7	ATG4B confirm=57.1*
O=C(NC1CCN(Cc2ccccc2)CC1)c1ccccc1OCc1ccccc1	1.1	56.0*	0.3	1.3	-4.3	62.3*
CCCCCCCCCCCCCCCCCCNc1ccn(C2OC(COP(=O)(O)OCC3OC(n4cc(F)c(=O)[nH]c4=O)CC3O)C(O)C2O)c(=O)n1 (stereo not given)	1.7	42.2*	-7.4	-1.6	1.1	40.9	ATG4B confirm=52.1*
O=S1(=O)c2ccc(N3CCCC3)cc2Oc2ccccc2CN1Cc1cn(Cc2ccc(C(F)(F)F)cc2)nn1	-3.8	.	.	.	.	.
c1ccc(N/N=C(\Cc2nc3ccccc3[nH]2)c2ccccc2)cc1	2.4	0.3	49.7	-1.5	2.5	.
CCCCOC(=O)Nc1ccc(S(=O)(=O)Nc2ccc([N+](=O)[O-])cc2)cc1	1.2	9.4	4.3	0.1	20.1	.
COc1ccc(NC(=O)CSc2nnc(-c3cccs3)o2)cc1Cl	-2.9	.	.	.	.	.
